Data: ChEMBL document CHEMBL2062435, “Synthesis and in vitro antibacterial activity of gemifloxacin derivatives containing a substituted benzyloxime moiety” (2012)

Key:
Format in all cases: functional
Pseudomonas aeruginosa [1] = assay: Antimicrobial activity against extended spectrum beta-lactamases-producing Pseudomonas aeruginosa 10-15 after 18-24 hrs by two-fold serial dilution method
Procedure, shortened: (§1)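 Agar-medium twofold serial dilution against Gram-positive and Gram-negative strains; MIC taken as the lowest compound concentration giving complete inhibition of bacterial growth after incubation at 35 °C for 18-24 h.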

Pseudomonas aeruginosa [2] = assay: Antimicrobial activity against extended spectrum beta-lactamases-producing Pseudomonas aeruginosa 10-5 after 18-24 hrs by two-fold serial dilution method; procedure, shortened: as §1
Klebsiella pneumoniae [3] = assay: Antimicrobial activity against extended spectrum beta-lactamases-producing Klebsiella pneumoniae 10-1 after 18-24 hrs by two-fold serial dilution method; procedure, shortened: as §1
Enterococcus faecium [4] = assay: Antimicrobial activity against Enterococcus faecium 10-9 after 18-24 hrs by two-fold serial dilution method; procedure, shortened: as §1
[5] = system: Staphylococcus epidermidis; assay: Antimicrobial activity against extended spectrum beta-lactamases-producing methicillin-resistant Staphylococcus epidermidis 10-10 after 18-24 hrs by two-fold serial dilution method
Procedure, shortened: (§2)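 Agar twofold serial dilution MIC against clinical isolates. MIC was taken as the lowest concentration giving complete inhibition of bacterial growth after incubation at 35 °C for 18-24 h.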

Streptococcus pneumoniae [6] = assay: Antimicrobial activity against extended spectrum beta-lactamases-producing Streptococcus pneumoniae 10-1 after 18-24 hrs by two-fold serial dilution method; procedure, shortened: as §1
Escherichia coli [7] = assay: Antimicrobial activity against extended spectrum beta-lactamases-producing Escherichia coli 10-3 after 18-24 hrs by two-fold serial dilution method; procedure, shortened: as §1
[8] = system: Staphylococcus epidermidis; assay: Antimicrobial activity against extended spectrum beta-lactamases-producing methicillin-sensitive Staphylococcus epidermidis 10-11 after 18-24 hrs by two-fold serial dilution method; procedure, shortened: as §1
Escherichia coli [9] = assay: Antimicrobial activity against extended spectrum beta-lactamases-producing Escherichia coli 10-2 after 18-24 hrs by two-fold serial dilution method; procedure, shortened: as §1
Escherichia coli [10] = assay: Antimicrobial activity against Escherichia coli ATCC 25922 after 18-24 hrs by two-fold serial dilution method; procedure, shortened: as §1
Enterococcus faecium [11] = assay: Antimicrobial activity against Enterococcus faecium 10-5 after 18-24 hrs by two-fold serial dilution method; procedure, shortened: as §1
Staphylococcus aureus [12] = assay: Antimicrobial activity against extended spectrum beta-lactamases-producing methicillin-resistant Staphylococcus aureus 10-15 after 18-24 hrs by two-fold serial dilution method; procedure, shortened: as §2
Pseudomonas aeruginosa [13] = assay: Antimicrobial activity against extended spectrum beta-lactamases-producing Pseudomonas aeruginosa 10-18 after 18-24 hrs by two-fold serial dilution method; procedure, shortened: as §1
[14] = system: Staphylococcus epidermidis; assay: Antimicrobial activity against extended spectrum beta-lactamases-producing methicillin-sensitive Staphylococcus epidermidis 10-15 after 18-24 hrs by two-fold serial dilution method; procedure, shortened: as §1
Staphylococcus aureus [15] = assay: Antimicrobial activity against extended spectrum beta-lactamases-producing methicillin-resistant Staphylococcus aureus 10-11 after 18-24 hrs by two-fold serial dilution method; procedure, shortened: as §2
Staphylococcus aureus [16] = assay: Antimicrobial activity against extended spectrum beta-lactamases-producing methicillin-sensitive Staphylococcus aureus 10-13 after 18-24 hrs by two-fold serial dilution method; procedure, shortened: as §1
Klebsiella pneumoniae [17] = assay: Antimicrobial activity against Klebsiella pneumoniae 10-3 after 18-24 hrs by two-fold serial dilution method; procedure, shortened: as §1
Klebsiella pneumoniae [18] = assay: Antimicrobial activity against Klebsiella pneumoniae 10-2 after 18-24 hrs by two-fold serial dilution method; procedure, shortened: as §1
Enterococcus faecalis [19] = assay: Antimicrobial activity against Enterococcus faecalis 10-6 after 18-24 hrs by two-fold serial dilution method; procedure, shortened: as §1
Staphylococcus aureus [20] = assay: Antimicrobial activity against extended spectrum beta-lactamases-producing methicillin-sensitive Staphylococcus aureus 10-14 after 18-24 hrs by two-fold serial dilution method; procedure, shortened: as §1
Klebsiella pneumoniae [21] = assay: Antimicrobial activity against extended spectrum beta-lactamases-producing Klebsiella pneumoniae 10-3 after 18-24 hrs by two-fold serial dilution method; procedure, shortened: as §1
Enterococcus faecalis [22] = assay: Antimicrobial activity against Enterococcus faecalis 10-5 after 18-24 hrs by two-fold serial dilution method; procedure, shortened: as §1
Enterococcus faecalis [23] = assay: Antimicrobial activity against Enterococcus faecalis 10-7 after 18-24 hrs by two-fold serial dilution method; procedure, shortened: as §1
Pseudomonas aeruginosa [24] = assay: Antimicrobial activity against extended spectrum beta-lactamases-producing Pseudomonas aeruginosa 10-9 after 18-24 hrs by two-fold serial dilution method; procedure, shortened: as §1
Escherichia coli [25] = assay: Antimicrobial activity against Escherichia coli 10-1 after 18-24 hrs by two-fold serial dilution method; procedure, shortened: as §1
Escherichia coli [26] = assay: Antimicrobial activity against Escherichia coli 10-3 after 18-24 hrs by two-fold serial dilution method; procedure, shortened: as §1
[27] = system: Staphylococcus epidermidis; assay: Antimicrobial activity against extended spectrum beta-lactamases-producing methicillin-sensitive Staphylococcus epidermidis 10-13 after 18-24 hrs by two-fold serial dilution method; procedure, shortened: as §1
Klebsiella pneumoniae [28] = assay: Antimicrobial activity against Klebsiella pneumoniae 10-4 after 18-24 hrs by two-fold serial dilution method; procedure, shortened: as §1
Pseudomonas aeruginosa [29] = assay: Antimicrobial activity against extended spectrum beta-lactamases-producing Pseudomonas aeruginosa 10-20 after 18-24 hrs by two-fold serial dilution method; procedure, shortened: as §1
Klebsiella pneumoniae [30] = assay: Antimicrobial activity against extended spectrum beta-lactamases-producing Klebsiella pneumoniae 10-2 after 18-24 hrs by two-fold serial dilution method; procedure, shortened: as §1
Escherichia coli [31] = assay: Antimicrobial activity against Escherichia coli 10-2 after 18-24 hrs by two-fold serial dilution method; procedure, shortened: as §1
[32] = system: Staphylococcus epidermidis; assay: Antimicrobial activity against extended spectrum beta-lactamases-producing methicillin-resistant Staphylococcus epidermidis 10-13 after 18-24 hrs by two-fold serial dilution method; procedure, shortened: as §2
Escherichia coli [33] = assay: Antimicrobial activity against extended spectrum beta-lactamases-producing Escherichia coli 10-4 after 18-24 hrs by two-fold serial dilution method; procedure, shortened: as §1
Streptococcus pneumoniae [34] = assay: Antimicrobial activity against extended spectrum beta-lactamases-producing Streptococcus pneumoniae 10-4 after 18-24 hrs by two-fold serial dilution method; procedure, shortened: as §1
Staphylococcus aureus [35] = assay: Antimicrobial activity against Staphylococcus aureus ATCC […] after 18-24 hrs by two-fold serial dilution method; procedure, shortened: as §1
Pseudomonas aeruginosa [36] = assay: Antimicrobial activity against Pseudomonas aeruginosa 10-12 after 18-24 hrs by two-fold serial dilution method; procedure, shortened: as §1

Measured: MIC

COc1ccc(CO/N=C2\CN(c3nc4c(cc3F)c(=O)c(C(=O)O)cn4C3CC3)CC2CN)c([N+](=O)[O-])c1OC.CS(=O)(=O)O (racemic)
16 µg/mL: Pseudomonas aeruginosa [24] | Escherichia coli [26]
8 µg/mL: Pseudomonas aeruginosa [2] | Pseudomonas aeruginosa [13] | Klebsiella pneumoniae [17] | Escherichia coli [31] | Escherichia coli [33]
0.25 µg/mL: Pseudomonas aeruginosa [29]
1 µg/mL: Streptococcus pneumoniae [6] | Staphylococcus aureus [12] | Staphylococcus aureus [16] | Enterococcus faecalis [22] | [27]
> 128 µg/mL: Klebsiella pneumoniae [3] | Escherichia coli [7] | Escherichia coli [9] | Klebsiella pneumoniae [18] | Klebsiella pneumoniae [21] | Escherichia coli [25] | Klebsiella pneumoniae [28] | Klebsiella pneumoniae [30]
2 µg/mL: [5] | Staphylococcus aureus [15] | Enterococcus faecalis [23]
0.06 µg/mL: Staphylococcus aureus [20] | Staphylococcus aureus [35] | Pseudomonas aeruginosa [36]
4 µg/mL: Pseudomonas aeruginosa [1] | Enterococcus faecium [4] | [8] | Enterococcus faecium [11] | [14] | Enterococcus faecalis [19] | Streptococcus pneumoniae [34]
0.5 µg/mL: Escherichia coli [10] | [32]

COc1ccc(CO/N=C2\CN(c3nc4c(cc3F)c(=O)c(C(=O)O)cn4C3CC3)CC2CN)c(OC)c1.CS(=O)(=O)O (racemic)
4 µg/mL: Pseudomonas aeruginosa [2] | [8] | [14] | Enterococcus faecalis [19] | Streptococcus pneumoniae [34]
1 µg/mL: Streptococcus pneumoniae [6] | Staphylococcus aureus [15] | Staphylococcus aureus [16] | [27]
0.06 µg/mL: Staphylococcus aureus [20] | Staphylococcus aureus [35] | Pseudomonas aeruginosa [36]
8 µg/mL: Pseudomonas aeruginosa [1] | Enterococcus faecium [4] | Enterococcus faecium [11] | Klebsiella pneumoniae [17] | Pseudomonas aeruginosa [24] | Escherichia coli [31]
> 128 µg/mL: Klebsiella pneumoniae [3] | Escherichia coli [9] | Klebsiella pneumoniae [18] | Klebsiella pneumoniae [21] | Escherichia coli [25] | Klebsiella pneumoniae [28] | Klebsiella pneumoniae [30]
32 µg/mL: Escherichia coli [7]
0.5 µg/mL: Enterococcus faecalis [22] | [32]
2 µg/mL: [5] | Enterococcus faecalis [23]
0.25 µg/mL: Staphylococcus aureus [12] | Pseudomonas aeruginosa [29] | Escherichia coli [33]
16 µg/mL: Pseudomonas aeruginosa [13] | Escherichia coli [26]
0.125 µg/mL: Escherichia coli [10]

COc1ccc(CO/N=C2\CN(c3nc4c(cc3F)c(=O)c(C(=O)O)cn4C3CC3)CC2CN)c(OC)c1OC.CS(=O)(=O)O (racemic)
0.25 µg/mL: Staphylococcus aureus [12]
8 µg/mL: Pseudomonas aeruginosa [2] | Enterococcus faecium [4] | Pseudomonas aeruginosa [13] | Klebsiella pneumoniae [17] | Pseudomonas aeruginosa [24] | Pseudomonas aeruginosa [36]
64 µg/mL: Escherichia coli [25]
> 128 µg/mL: Klebsiella pneumoniae [3] | Klebsiella pneumoniae [18] | Klebsiella pneumoniae [21] | Klebsiella pneumoniae [28] | Klebsiella pneumoniae [30]
2 µg/mL: [5] | [8] | [14] | Staphylococcus aureus [15] | Enterococcus faecalis [19] | Enterococcus faecalis [23]
1 µg/mL: Enterococcus faecalis [22]
0.06 µg/mL: Streptococcus pneumoniae [34]
0.03 µg/mL: Escherichia coli [10] | [27]
32 µg/mL: Escherichia coli [7]
0.5 µg/mL: Streptococcus pneumoniae [6] | [32]
4 µg/mL: Enterococcus faecium [11] | Pseudomonas aeruginosa [29] | Escherichia coli [33]
16 µg/mL: Pseudomonas aeruginosa [1] | Escherichia coli [26] | Escherichia coli [31]
0.015 µg/mL: Staphylococcus aureus [16] | Staphylococcus aureus [20] | Staphylococcus aureus [35]
128 µg/mL: Escherichia coli [9]
